Assay results: ChEMBL document CHEMBL3046036, “Bioactivity of the fungal metabolite (8R,16R)-(-)-pyrenophorin on graminaceous plants” (J Agric Food Chem, 2005)
The source made the active and inactive calls. The rule behind the calls is not given here.

What was measured:
Avena sativa [1] = test: Inhibition of Avena sativa root growth at 20 degC and 12 hr photoperiod at 31 to 50 uM; assay type: functional, organism-based
Procedure, shortened: (§1)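 Pregerminated seeds were exposed in tubes to aqueous metabolite and kept in a growth chamber at 20 °C with a 12-h photoperiod. Main root length was measured after 120 h.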

Hordeum vulgare [2] = test: Enhancement of Hordeum vulgare (barley) root growth at 20 degC and 12 hr photoperiod at 10 to 30 uM; assay type: functional, organism-based; procedure, shortened: as §1
Avena sterilis [3] = test: Inhibition of Avena sterilis seed germination at 20 degC at 640 uM (reference value: 0%); assay type: functional
Avena fatua [4] = test: Enhancement of Avena fatua root growth at 20 degC and 12 hr photoperiod at 10 to 30 uM; assay type: functional, organism-based; procedure, shortened: as §1
Avena sativa [5] = test: Inhibition of Avena sativa seed germination at 20 degC at 70 uM (reference value: 0%); assay type: functional
Hordeum vulgare [6] = test: Inhibition of Hordeum vulgare (barley) root growth at 20 degC and 12 hr photoperiod at 31 to 50 uM; assay type: functional, organism-based; procedure, shortened: as §1
Avena fatua [7] = test: Inhibition of Avena fatua seed germination at 20 degC at 640 uM (reference value: 0%); assay type: functional
Avena sterilis [8] = test: Inhibition of Avena sterilis seed germination at 20 degC at 200 uM (reference value: 0%); assay type: functional
Triticum aestivum [9] = test: Inhibition of Triticum aestivum (wheat) seed germination at 20 degC at 60 uM (reference value: 0%); assay type: functional
Triticum aestivum [10] = test: Inhibition of Triticum aestivum (wheat) seed germination at 20 degC at 200 uM (reference value: 0%); assay type: functional
Avena sativa [11] = test: Inhibition of Avena sativa seed germination at 20 degC at 200 uM (reference value: 0%); assay type: functional
Avena sterilis [12] = test: Inhibition of Avena sterilis seed germination at 20 degC at 100 uM (reference value: 0%); assay type: functional
Avena sterilis [13] = test: Enhancement of Avena sterilis root growth at 20 degC and 12 hr photoperiod at 10 to 30 uM; assay type: functional, organism-based; procedure, shortened: as §1
Avena sterilis [14] = test: Inhibition of Avena sterilis seed germination at 20 degC at 90 uM (reference value: 0%); assay type: functional
Triticum aestivum [15] = test: Inhibition of Triticum aestivum (wheat) seed germination at 20 degC at 640 uM (reference value: 0%); assay type: functional
Hordeum vulgare [16] = test: Inhibition of Hordeum vulgare (barley) seed germination at 20 degC at 200 uM (reference value: 0%); assay type: functional
Avena sativa [17] = test: Phytotoxicity against Avena sativa root growth at 20 degC and 12 hr photoperiod at 1000 uM; assay type: organism-based; details: in vivo
Avena sativa [18] = test: Inhibition of Avena sativa seed germination at 20 degC at 100 uM (reference value: 0%); assay type: functional
Avena fatua [19] = test: Inhibition of Avena fatua seed germination at 20 degC at 60 uM (reference value: 0%); assay type: functional
Avena sterilis [20] = test: Inhibition of Avena sterilis seed germination at 20 degC at 60 uM (reference value: 0%); assay type: functional
Hordeum vulgare [21] = test: Inhibition of Hordeum vulgare (barley) seed germination at 20 degC at 640 uM (reference value: 0%); assay type: functional
Avena fatua [22] = test: Inhibition of Avena fatua seed germination at 20 degC at 90 uM (reference value: 0%); assay type: functional
Hordeum vulgare [23] = test: Inhibition of Hordeum vulgare (barley) seed germination at 20 degC at 100 uM (reference value: 0%); assay type: functional
Triticum aestivum [24] = test: Inhibition of Triticum aestivum (wheat) root growth at 20 degC and 12 hr photoperiod at 31 to 50 uM; assay type: functional, organism-based
Avena sterilis [25] = test: Inhibition of Avena sterilis seed germination at 20 degC at 80 uM (reference value: 0%); assay type: functional
Avena sterilis [26] = test: Inhibition of Avena sterilis seed germination at 20 degC at 10 to 50 uM (reference value: 0%); assay type: functional
Avena fatua [27] = test: Effect on chlorophyll content in Avena fatua assessed as chlorophyll dissipation rate at 20 degC and […] at 320 uM relative to control; assay type: ADME, organism-based; details: in vivo
Procedure, shortened: (§2)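 Leaf sections were treated with 320 µM metabolite and incubated in the dark at 20 °C, with 16 tubes per treatment. Every 12 h, segments from one tube were split into four tubes and extracted in DMSO at 65 °C for 30 min. Extracts were read at A665, tissue was dried at 105 °C and weighed, and chlorophyll was expressed as A665 per g dry weight.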

Triticum aestivum [28] = test: Inhibition of Triticum aestivum (wheat) seed germination at 20 degC at 70 uM (reference value: 0%); assay type: functional
Avena fatua [29] = test: Inhibition of Avena fatua root growth at 20 degC and 12 hr photoperiod at 31 to 50 uM; assay type: functional, organism-based; procedure, shortened: as §1
Avena sterilis [30] = test: Inhibition of Avena sterilis seed germination at 20 degC at 320 uM (reference value: 0%); assay type: functional
Avena sterilis [31] = test: Inhibition of Avena sterilis seed germination at 20 degC at 70 uM (reference value: 0%); assay type: functional
Avena fatua [32] = test: Inhibition of Avena fatua seed germination at 20 degC at 320 uM (reference value: 0%); assay type: functional
Avena sativa [33] = test: Inhibition of Avena sativa seed germination at 20 degC at 10 to 50 uM (reference value: 0%); assay type: functional
Avena sativa [34] = test: Inhibition of Avena sativa seed germination at 20 degC at 80 uM (reference value: 0%); assay type: functional
Hordeum vulgare [35] = test: Effect on chlorophyll content in Hordeum vulgare (barley) assessed as chlorophyll dissipation rate at 20 degC and 12 hr photoperiod at 320 uM relative to control; assay type: ADME, organism-based; details: in vivo; procedure, shortened: as §2

C[C@@H]1CCC(=O)/C=C/C(=O)O[C@H](C)CCC(=O)/C=C/C(=O)O1 [(8R,16R)-(-)-pyrenophorin]
inhibition (Avena sativa [1]): inactive
Activity (Hordeum vulgare [2]): Active
inhibition at 640 µM (Avena sterilis [3]): 100%
Activity (Avena fatua [4]): Active
inhibition at 70 µM (Avena sativa [5]): 71.5%
inhibition (Hordeum vulgare [6]): inactive
inhibition at 640 µM (Avena fatua [7]): 100%
inhibition at 200 µM (Avena sterilis [8]): 100%
inhibition at 60 µM (Triticum aestivum [9]): 12.4%
inhibition at 200 µM (Triticum aestivum [10]): 90.6%
inhibition at 200 µM (Avena sativa [11]): 95.6%
inhibition at 100 µM (Avena sterilis [12]): 96.8%
Activity (Avena sterilis [13]): Active
inhibition at 90 µM (Avena sterilis [14]): 89.6%
inhibition at 640 µM (Triticum aestivum [15]): 100%
inhibition at 200 µM (Hordeum vulgare [16]): 99%
Activity (Avena sativa [17]): Non-toxic
inhibition at 100 µM (Avena sativa [18]): 93.5%
inhibition at 60 µM (Avena fatua [19]): 12.5%
inhibition at 60 µM (Avena sterilis [20]): 15%
inhibition at 640 µM (Hordeum vulgare [21]): 100%
inhibition at 90 µM (Avena fatua [22]): 87.8%
inhibition at 100 µM (Hordeum vulgare [23]): 95.4%
inhibition (Triticum aestivum [24]): inactive
inhibition at 80 µM (Avena sterilis [25]): 84.4%
inhibition (INH) (Avena sterilis [26]): 0%
Ratio (Avena fatua [27]): 1.4
inhibition at 70 µM (Triticum aestivum [28]): 67.8%
inhibition (Avena fatua [29]): inactive
inhibition at 320 µM (Avena sterilis [30]): 100%
inhibition at 70 µM (Avena sterilis [31]): 68.5%
inhibition at 320 µM (Avena fatua [32]): 100%
inhibition (INH) (Avena sativa [33]): 0%
inhibition at 80 µM (Avena sativa [34]): 82.6%
Ratio (Hordeum vulgare [35]): 1.4
